≈ marks a conversion by molar mass, not a printed value. Bounds are passed on as bounds.

One series concerns KB. The experiment in a line: Cytotoxicity against human KB cells after 3 days by SRB assay. Type of series: functional. The note with it: 72 h, read-out: ED50 (the source's name). The essentials: (§1)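 Human tumour lines from the Lineberger Comprehensive Cancer Center (UNC-CH). Selected samples were then run over a dose range in triplicate for three days. Growth was read by SRB absorbance at 562 nm. ED50 is the concentration giving a 50% fall in absorbance versus untreated cells.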
Background: The SRB assay estimates cell density from bound dye.

The subject of another series is A549. The experiment in a line: Cytotoxicity against human A549 cells after 3 days by SRB assay. Type of series: functional. The note with it: A549, 72 h, read-out: ED50 (the source's name). A digest of the protocol:
as §1

A further series relates to HCT-8. In words: Cytotoxicity against human HCT8 cells after 3 days by SRB assay. In kind it is functional. The note with it: HCT-8, 72 h, read-out: ED50 (the source's name). A digest of the protocol: as §1
In the next series the test system is CAKI-1. The experiment in a line: Cytotoxicity against human CAKI1 cells after 3 days by SRB assay. In kind it is functional. The note with it: CAKI-1, 72 h, read-out: ED50 (the source's name). A digest of the protocol: as §1
A further series has as its system MCF7. In words: Cytotoxicity against human MCF7 cells after 3 days by SRB assay. In kind it is functional. The note with it: MCF7, 72 h, read-out: ED50 (the source's name). The essentials:
as §1

The test system of the next series is SK-MEL-2. In words: Cytotoxicity against human SK-MEL-2 cells after 3 days by SRB assay. The note with it: for EC50: Homo sapiens, SK-MEL-2, 72 h, read-out: ED50 (the source's name). In kind it is functional.
The test system of series [1] is Human immunodeficiency virus. The experiment in a line: Inhibition of HIV replication in human H9 cells. The note with it: Human immunodeficiency virus 1, H9. In kind it is functional, organism-based.
A further series concerns H9. The experiment in a line: Growth inhibition of human H9 cells. In kind it is cell-based.
The nature of series [2]: Therapeutic index, ratio of IC50 for human H9 cells to EC50 for HIV. In kind it is cell-based. The note with it: read-out: Ratio IC50/EC50.

As to `COc1cnc2ccc(=O)n3c4ccccc4c1c23`, the EC50 in the series with KB was 3.6 µg/mL (≈ 14.4 µM); in the series with A549 it was 4.3 µg/mL (≈ 17.2 µM); in the series with HCT-8, 3.6 µg/mL (≈ 14.4 µM); with CAKI-1 it was 3.6 µg/mL (≈ 14.4 µM); in the series with MCF7 it was 13.5 µg/mL (≈ 53.9 µM); in the series with SK-MEL-2 it was greater than 20 µg/mL. This molecule also had an EC50 in series [1] of 0.256 µg/mL (≈ 1.02 µM). Besides, the “inhibition (INH)” value in the series on SK-MEL-2 turned out to be 46%. In the series on H9, this molecule had a concentration for half-maximal inhibition (IC50) greater than 100 µg/mL. For the same molecule, the selectivity ratio in [2] was greater than 391.
On to `CC[C@@H](C)C(=O)O[C@H]1C(=O)O[C@@H]2C[C@H]3C(C)=CC(=O)[C@@H](O)[C@]3(C)[C@H]3[C@@H](O)[C@H](O)[C@]4(C)OC[C@]32[C@@H]14` [SIMALIKALACTONE D], for which the EC50 in the series on KB came out at 0.018 µg/mL (≈ 0.0376 µM); with A549, 0.04 µg/mL (≈ 0.0836 µM); with HCT-8, 0.013 µg/mL (≈ 0.0272 µM); in the series on CAKI-1, 0.26 µg/mL (≈ 0.543 µM); in the series with MCF7, 0.014 µg/mL (≈ 0.0293 µM); in the series on SK-MEL-2 it was 0.13 µg/mL (≈ 0.272 µM).
In the case of `CC[C@](C)(OC(C)=O)C(=O)O[C@H]1C(=O)O[C@@H]2C[C@H]3C(C)=CC(=O)[C@@H](O)[C@]3(C)[C@H]3[C@@H](O)[C@H](O)[C@@]4(C)OC[C@]32[C@@H]14` [QUASSIMARIN], the EC50 stood at 0.06 µg/mL (≈ 0.112 µM) with KB; 0.03 µg/mL (≈ 0.0559 µM) in the series with A549; 0.012 µg/mL (≈ 0.0224 µM) in the series on HCT-8; 0.05 µg/mL (≈ 0.0932 µM) in the series on CAKI-1; 0.006 µg/mL (≈ 0.0112 µM) in the series on MCF7; 0.05 µg/mL (≈ 0.0932 µM) in the series with SK-MEL-2.
With `COc1cc2nccc3c4ccccc4n(c1=O)c23` [5-METHOXYCANTHINONE], the EC50 in the series with KB amounted to 2.9 µg/mL (≈ 11.6 µM); with A549, 3.1 µg/mL (≈ 12.4 µM); with HCT-8, 2.5 µg/mL (≈ 9.99 µM); in the series with CAKI-1, 4.4 µg/mL (≈ 17.6 µM); in the series with MCF7, 5 µg/mL (≈ 20 µM); in the series with SK-MEL-2, 17 µg/mL (≈ 67.9 µM).

By IC50 is commonly meant the concentration needed to halve the response being measured. Low values mean higher potency, high ones lower potency.

Values taken from ChEMBL document CHEMBL1157214, “Anti-HIV agents 45(1) and antitumor agents 205.(2) two new sesquiterpenes, leitneridanins A and B, and the cytotoxic and anti-HIV principles from Leitneria floridana” (J Nat Prod, 2000).
